Experimental data as given in ChEMBL document CHEMBL3108741 (J Med Chem, 2014).
Activity calls are given as the source filed them.

Legend:
[1] = test system: Xenopus laevis; test: Anesthetic effect on prelimb-bud stage Xenopus laevis tadpole assessed as loss of righting reflex after 3 hrs; format: functional, organism-based
[2] = species on record: Rattus norvegicus; test: […] of rat alpha1beta2gamma2L GABAA receptor expressed in Xenopus laevis oocytes assessed as chloride current elicitation at 10 uM by two-electrode voltage clamp technique relative to GABA; format: cell-based
Procedure, shortened: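 Rat α1β2γ2L GABAA receptors expressed in Xenopus oocytes, at least four oocytes. Direct current gated by 10 μM compound without GABA, expressed as the ratio of compound-only current to current evoked by 2 μM GABA; mean ± SEM.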

[3] = test system: Xenopus laevis; test: Anesthetic effect on prelimb-bud stage Xenopus laevis tadpole assessed as loss of swimming reflex after 3 hrs; format: functional, organism-based
[4] = species on record: Rattus norvegicus; test: Positive allosteric modulation of rat alpha1beta2gamma2L GABAA receptor expressed in Xenopus laevis oocytes assessed as potentiation of GABA-induced chloride current elicitation by two-electrode voltage clamp technique relative to control; format: cell-based
[5] = species on record: Rattus norvegicus; test: Positive allosteric modulation of rat alpha1beta2gamma2L GABAA receptor expressed in Xenopus laevis oocytes assessed as potentiation of GABA-induced chloride current elicitation at 10 uM by two-electrode voltage clamp technique relative to control; format: cell-based
[6] = species on record: Rattus norvegicus; test: Positive allosteric modulation of rat alpha1beta2gamma2L GABAA receptor expressed in Xenopus laevis oocytes assessed as potentiation of GABA-induced chloride current elicitation at 0.1 uM by two-electrode voltage clamp technique relative to control; format: cell-based
[7] = species on record: Rattus norvegicus; test: Positive allosteric modulation of rat alpha1beta2gamma2L GABAA receptor expressed in Xenopus laevis oocytes assessed as potentiation of GABA-induced chloride current elicitation at 1 uM by two-electrode voltage clamp technique relative to control; format: cell-based
[8] = Displacement of [35S]TBPS from rat picrotoxin binding site of GABAA receptor after 2 hrs by scintillation counting analysis
Procedure, shortened: (§1)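 [35S]TBPS binding inhibition; duplicate experiments each run in triplicate, mean ± SEM. Highest concentration tested 30 μM; IC50 from fitted binding curve, with maximal displacement noted where inhibition was partial.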

[9] = Lipophilicity, log P of the compound; format: physicochemical; conditions: octanol/water
[10] = test system: Mus musculus; test: Anesthetic effect in mouse assessed as recovery of righting reflex at 1 to 8 mg/kg, iv; format: functional; conditions: dose mg/kg 1-8
Procedure, shortened: (§2)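 Mice, tail vein injection; compound in 22.5% aqueous 2-(hydroxypropyl)-β-cyclodextrin, lower doses by serial dilution of the 8 mg/kg stock with 0.9% saline. Anesthesia scored as loss of righting reflex; duration of LRR recorded at each dose.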

[11] = test system: Mus musculus; test: Anesthetic effect in mouse assessed as onset of loss of righting reflex at 1 to 8 mg/kg, iv; format: functional; conditions: dose mg/kg 1-8
Procedure, shortened: (§3)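 Tail-vein injection in mice, with anesthesia read as loss of righting reflex (LRR): duration, onset and recovery scored. Compounds were dissolved in 22.5% aqueous 2-(hydroxypropyl)-β-cyclodextrin. Lower doses came from serial dilution of the 8 mg/kg solution with 0.9% saline. Doses tested were 1, 2, 4 and 8 mg/kg.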

[12] = test system: Mus musculus; test: Anesthetic effect in mouse assessed as duration of loss of righting reflex at 16 mg/kg, iv; format: functional; procedure, shortened: as §2
[13] = test system: Mus musculus; test: Anesthetic effect in mouse assessed as recovery of righting reflex at 8 to 16 mg/kg, iv; format: functional; conditions: dose mg/kg 8-16
Procedure, shortened: (§4)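 Mice were given intravenous tail-vein injections at 8 and 16 mg/kg. The compound was in 22.5% aqueous 2-(hydroxypropyl)-β-cyclodextrin. Anesthesia was defined as loss of righting reflex, and onset, duration and recovery of the reflex were followed.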

[14] = test system: Mus musculus; test: Anesthetic effect in mouse assessed as onset of loss of righting reflex at 8 to 16 mg/kg, iv; format: functional; conditions: dose mg/kg 8-16; procedure, shortened: as §4
[15] = test system: HEK293; test: Positive allosteric modulation of wild type rat alpha1beta2gamma2L GABAA receptor expressed in HEK293 cells assessed as longest-lived intracluster closed time at 20 uM by […] relative to control; format: cell-based
[16] = test system: HEK293; test: Positive allosteric modulation of wild type rat alpha1beta2gamma2L GABAA receptor expressed in HEK293 cells assessed as OT long at 20 uM by […]; format: cell-based
Procedure, shortened: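 Single-channel recording of rat wild-type α1β2γ2L GABAA receptors. Receptors were activated by 50 μM GABA with or without 20 μM compound, in 4-7 patches. Intracluster open-time histograms were fitted to sums of two or three exponentials, and the long open-time component was taken from the fit.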

[17] = test system: HEK293; test: Positive allosteric modulation of wild type rat alpha1beta2gamma2L GABAA receptor expressed in HEK293 cells assessed as longest-lived intracluster open time at 20 uM by […] relative to control; format: cell-based
[18] = test system: Xenopus laevis; test: Anesthetic effect on prelimb-bud stage Xenopus laevis tadpole assessed as loss of swimming reflex at 10 uM after 3 hrs; format: functional, organism-based
[19] = species on record: Rattus norvegicus; test: Displacement of [35S]TBPS from rat picrotoxin binding site of GABAA receptor at 30 uM after 2 hrs by scintillation counting analysis; procedure, shortened: as §1
[20] = test system: HEK293; test: Positive allosteric modulation of rat alpha1W245Lbeta2gamma2L GABAA receptor mutant expressed in HEK293 cells assessed as potentiation of GABA-induced chloride current elicitation at 20 uM by […] relative to control; format: cell-based
Procedure, shortened: (§5)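 HEK 293 cells expressing wild-type or α1 mutant receptors, whole-cell recording. Peak currents elicited by GABA at 5 μM for wild type or 10 μM for mutants (11–17% of maximal), with or without 20 μM compound. Mean ± S.D., 4–7 cells per receptor–compound combination.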

[21] = test system: Mus musculus; test: Anesthetic effect in mouse assessed as duration of loss of righting reflex at 4 mg/kg, iv; format: functional; procedure, shortened: as §3
[22] = test system: HEK293; test: Positive allosteric modulation of rat alpha1Q241Lbeta2gamma2L GABAA receptor mutant expressed in HEK293 cells assessed as potentiation of GABA-induced chloride current elicitation at 20 uM by […] relative to control; format: cell-based; procedure, shortened: as §5
[23] = test system: Mus musculus; test: Anesthetic effect in mouse assessed as duration of loss of righting reflex at 8 mg/kg, iv; format: functional; procedure, shortened: as §3
[24] = test system: Mus musculus; test: Anesthetic effect in mouse assessed as duration of loss of righting reflex at 2 mg/kg, iv; format: functional; procedure, shortened: as §3
[25] = test system: Mus musculus; test: Anesthetic effect in mouse assessed as duration of loss of righting reflex at 1 mg/kg, iv; format: functional, organism-based; parameters: dose 1 mg/kg; procedure, shortened: as §3
[26] = test system: HEK293; test: Positive allosteric modulation of rat alpha1S240Lbeta2gamma2L GABAA receptor mutant expressed in HEK293 cells assessed as potentiation of GABA-induced chloride current elicitation at 20 uM by […] relative to control; format: cell-based; procedure, shortened: as §5
[27] = test system: HEK293; test: Positive allosteric modulation of wild type rat alpha1beta2gamma2L GABAA receptor expressed in HEK293 cells assessed as potentiation of GABA-induced chloride current elicitation at 20 uM by […] relative to control; format: cell-based; procedure, shortened: as §5
[28] = test system: Xenopus laevis; test: Anesthetic effect on prelimb-bud stage Xenopus laevis tadpole assessed as loss of righting reflex at 10 uM after 3 hrs; format: functional, organism-based

Row | SMILES | EC50 [1] [nM] | Ratio [2] | EC50 [3] [nM] | Activity [4] | Ratio [5] | Ratio [6] | Ratio [7] | IC50 [8] [nM] | logP [9] | Ratio [15] | TIME [16] [ms] | Ratio [17] | also measured
1 | CO[C@@H]1C[C@]2(C)[C@H](CC[C@H]3[C@@H]4CC(=O)C[C@]4(C)CC[C@@H]32)C[C@H]1O | 2910 | 0.01 | 10300 | Dose-dependent effect | 2.95 | 0.91 | 1.03 | 3030 |  |  |  |  | 
2 | CC(=O)[C@H]1CC[C@H]2[C@@H]3CC[C@H]4C[C@H](O)CC[C@]4(C)[C@H]3CC[C@]12C [BREXANOLONE] |  | 0.37 |  | Dose-dependent effect | 9.65 | 1.26 | 3.89 | 74 | 4.46 |  |  |  | 
3 | CO[C@H]1C[C@@]2(C)[C@@H](CC[C@H]3[C@@H]4CC(=O)C[C@@]4(C)CC[C@@H]32)C[C@@H]1O | 3150 | 0.01 | 9290 | Dose-dependent effect | 4.48 | 0.92 | 1.23 | 1270 |  |  |  |  | 
4 | CC(=O)[C@H]1CC[C@H]2[C@@H]3CC[C@H]4C[C@H](O)CC[C@]4(C)[C@H]3C(=O)C[C@]12C [ALFAXALONE] |  |  |  |  |  |  |  |  |  |  |  |  | Time [10]: 1 min; Time [11]: <30 s; Time [12]: 4 min; Time [13]: 1 min; Time [14]: <30 s
5 | C[C@@]12CC[C@H](O)C[C@H]1CC[C@H]1[C@@H]3CC(=O)C[C@@H]3CC[C@@H]12 | 3640 | 0.01 |  | Dose-dependent effect | 3.56 | 0.93 | 1.13 | 1520 |  | 0.21 | 16.1 | 0.53 | Activity [18]: inactive
6 | CO[C@@H]1C[C@]2(C)[C@H](CC[C@@H]3[C@@H]2CC[C@@]2(C)C(=O)CC[C@@H]32)C[C@H]1O | 2390 | -0.01 | > 10000 | Dose-dependent effect | 1.53 | 0.93 | 0.93 | 6490 |  |  |  |  | 
7 | CO[C@H]1C[C@@]2(C)[C@@H](CC[C@@H]3[C@@H]2CC[C@]2(C)C(=O)CC[C@@H]32)C[C@@H]1O | 5090 | 0.08 | > 10000 | Dose-dependent effect | 3.39 | 0.84 | 1.04 | 2190 |  |  |  |  | 
8 | CO[C@H]1[C@H](O)CC[C@]2(C)[C@H]3CC[C@]4(C)CC(=O)C[C@H]4[C@@H]3CC[C@@H]12 | 3150 | 0.02 | 13500 | Dose-dependent effect | 0.69 | 0.88 | 0.72 | 6680 |  |  |  |  | inhibition [19]: 65%
9 | CO[C@H]1[C@H]2CC[C@H]3[C@@H]4CC(=O)C[C@]4(C)CC[C@@H]3[C@]2(C)CC[C@@H]1O | 340 | 0.08 | 1730 | Dose-dependent effect | 16 | 1.41 | 6.48 | 83 | 3.19 | 0.06 | 17.7 | 0.53 | Ratio [20]: 0.9; Time [21]: 5 min; Ratio [22]: 1.3; Time [23]: 9 min; Time [10]: 1 min; Time [11]: <30 s; Time [24]: 1 min; Time [13]: 1 min; Activity [25]: inactive; Ratio [26]: 9.4; Ratio [27]: 9.2; Time [14]: <30 s
10 | CO[C@H]1[C@H]2CC[C@@H]3[C@H](CC[C@@]4(C)C(=O)CC[C@@H]34)[C@]2(C)CC[C@@H]1O | 590 | 0.05 | 2940 | Dose-dependent effect | 12.2 | 1.21 | 3.67 | 198 |  |  |  |  | 
11 | C[C@@]12CC[C@@H]3[C@@H]4CC[C@H](O)C[C@H]4CC[C@H]3[C@@H]1CC(=O)C2 | 1160 | 0.02 | 5480 | Dose-dependent effect | 10.5 | 0.97 | 2.43 | 238 | 3.24 | 0.11 | 9.8 | 0.2 | 
12 | C[C@]12CC[C@H]3[C@@H](CC[C@H]4C[C@H](O)CC[C@@]43C)[C@@H]1CC(=O)C2 | 3600 | -0.02 | 7540 | Dose-dependent effect | 9.98 | 1.01 | 1.38 | 895 |  |  |  |  | 
13 | CO[C@H]1[C@H](O)CC[C@]2(C)[C@H]3CC[C@]4(C)C(=O)CC[C@H]4[C@@H]3CC[C@@H]12 |  | 0.12 |  | Dose-dependent effect | 0.91 | 1.08 | 1.01 | > 30000 |  |  |  |  | Activity [28]: inactive; inhibition [19]: 45%; Activity [18]: inactive
14 | O=C1C[C@@H]2CC[C@H]3[C@@H](CC[C@@H]4C[C@@H](O)CC[C@H]43)[C@@H]2C1 |  | 0 |  | Dose-dependent effect | 1.65 | 0.8 | 0.76 | 2020 | 2.77 | 0.27 | 11.5 | 0.49 | Activity [28]: inactive; inhibition [19]: 88%; Activity [18]: inactive
15 | C[C@@]12CC[C@H]3[C@@H](CC[C@@H]4C[C@@H](O)CC[C@]43C)[C@@H]1CC(=O)C2 | 550 | 0.15 | 1730 | Dose-dependent effect | 34.7 | 1.42 | 7.72 | 81 | 3.71 | 0.05 | 12.4 | 0.57 | Ratio [20]: 1; Ratio [22]: 1.3; Time [23]: 3 min; Time [10]: 1 min; Time [11]: <30 s; Time [12]: 7 min; Time [13]: 1 min; Ratio [26]: 7.6; Ratio [27]: 7.8; Time [14]: <30 s
